The results in this text go back to ChEMBL document CHEMBL1156127, “Synthesis, anticonvulsant activity and 3D-QSAR study of some prop-2-eneamido and 1-acetyl-pyrazolin derivatives of aminobenzothiazole” (Eur J Med Chem, 2010).

In data set [1] the test system is Mus musculus. In words: Behavioral effect in albino mouse assessed as change in locomotor activity during 10 mins at 100 umol/kg, ip after 0.5 hrs. The data set is classed as functional. The method, boiled down: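 Mouse activity counted by actophotometer for 10 min 24 h before dosing, then again 0.5 h after 100 µmol/kg ip. % change = 100 − [(post × 100)/pre]. N = 6, mean ± SEM, Student's t test at p < 0.05.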

The species named for data set [2] is Mus musculus. In words: Protection index, ratio of TD50 to ED50 by MES test for albino mouse. It is filed as functional. The method, boiled down: (§1)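 Mice were trained on a 3.2 cm rod turning at 6 rpm, then dosed ip at 20–1000 µmol/kg and tested at 0.5 h. […] PI = TD50/ED50, with ED50 from the MES test.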
Data set [3] is described as follows: Neurotoxicity in ip dosed albino mouse during 1 min by rotarod test. It is filed as toxicity, organism-based. As to conditions: in vivo. The method, boiled down: as §1
The test system of data set [4] is Mus musculus. In words: Anticonvulsant activity in ip dosed albino mouse treated 0.5 hrs before PTZ challenge by scPTZ test. It is filed as functional. The method, boiled down:
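Compound given ip (20–1000 µmol/kg in 0.5% methyl cellulose) 0.5 h before pentylenetetrazole, which was dissolved in 0.9% NaCl and injected subcutaneously in the posterior midline of mice. Onset and severity of convulsions were scored, and ED50 was derived.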

Data set [5] relates to Mus musculus. In words: Anticonvulsant activity in ip dosed albino mouse assessed as absence of hind limb tonic extension after 0.5 hrs by MES test. It is filed as functional, Hindlimb. As to conditions: for ED50: Mus musculus, albino, Hindlimb, ip, 0.5 h. The method, boiled down: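 Mice given compound ip at 20–1000 µmol/kg, suspended in 0.5% methyl cellulose/water. Seizure induced 0.5 h later by electroconvulsometer, 50 mA, 60 cycle alternating current, 0.25 s via ear clip electrodes. Protection is reduced duration or absence of hind limb tonic extension. ED50 from at least three doses giving 10–90% protection.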

In data set [6] the test system is Rattus norvegicus. In words: Hepatotoxicity in albino rat assessed as serum SGOT level at 100 umol/kg, ip after 15 days (Rvb= 92.2 +/- 2.78). As to conditions: in vivo, 360 h.
In data set [7] the test system is Rattus norvegicus. Put plainly: Hepatotoxicity in albino rat assessed as serum SGPT level at 100 umol/kg, ip after 15 days (Rvb= 35.4 +/- 2.68). As to conditions: in vivo, 360 h.
Data set [8] deals with Rattus norvegicus. In words: CNS toxicity in albino rat assessed as duration of immobility at 100 umol/kg, ip after 0.5 hrs by Porsolt's swimpool test (Rvb= 87 +/- 1.5). As to conditions: in vivo.
The test system of data set [9] is Rattus norvegicus. Put plainly: CNS toxicity in albino rat assessed as duration of immobility at 100 umol/kg, ip after 0.5 hrs by Porsolt's swimpool test (Rvb= 92 +/- 1.2). Particulars: in vivo.
For data set [10], the system named is Rattus norvegicus. In words: CNS toxicity in albino rat assessed as duration of immobility at 100 umol/kg, ip after 0.5 hrs by Porsolt's swimpool test (Rvb= 82 +/- 2.9). Particulars: in vivo.
Data set [11] concerns Rattus norvegicus. Put plainly: CNS toxicity in albino rat assessed as duration of immobility at 100 umol/kg, ip after 0.5 hrs by Porsolt's swimpool test (Rvb= 97 +/- 2.2). As to conditions: in vivo.
For data set [12], the system named is Rattus norvegicus. Put plainly: CNS toxicity in albino rat assessed as duration of immobility at 100 umol/kg, ip after 0.5 hrs by Porsolt's swimpool test (Rvb= 104 +/- 1.8). As to conditions: in vivo.
For data set [13], the system named is Rattus norvegicus. In words: CNS toxicity in albino rat assessed as duration of immobility at 100 umol/kg, ip after 0.5 hrs by Porsolt's swimpool test (Rvb= 128 +/- 2.4). Particulars: in vivo.
Data set [14] relates to Rattus norvegicus. In words: CNS toxicity in albino rat assessed as duration of immobility at 100 umol/kg, ip after 0.5 hrs by Porsolt's swimpool test (Rvb= 113 +/- 3.1). Particulars: in vivo.

Usually TD50 stands for the dose at which the toxic effect under study appears in half of the subjects. A higher TD50 goes with harm only at a large dose. What is called ED50 is the midpoint of the dose-response relation. With `CC(=O)N1N=C(Nc2nc3ccc(C)cc3s2)CC1c1ccc(Cl)cc1` (stereo not given), the Activity with Mus musculus [1] is listed as 35.62%; with Rattus norvegicus [6], 93.3 U/ml; with Rattus norvegicus [7], 33.1 U/ml; in the data set on Rattus norvegicus [8], 91 s. Also, the PI in the data set listed under Mus musculus [2] was 4.86. In data set [3], this compound had a TD50 at 1 min of 123 µmol/kg. Besides, the 50% effective dose (ED50) came to 27.5 µmol/kg in the data set with Mus musculus [4] and 25.5 µmol/kg in the data set on Mus musculus [5]. The pED50 with Mus musculus [5] was determined as 4.59.

For the compound `CC(=O)N1N=C(Nc2nc3ccc(Cl)cc3s2)CC1c1ccc(Cl)cc1` (stereo not given), the values for the Activity in the data set on Mus musculus [1] and in the data set with Rattus norvegicus [9] were 31.66% and 134 s, respectively. For the same compound, in the data set listed under Mus musculus [2], the PI amounted to 4.35. In addition, the TD50 at 1 min in data set [3] is 345 µmol/kg. In addition, the median effective dose (ED50) in the data set with Mus musculus [4] was 81.5 µmol/kg; in the data set with Mus musculus [5], 79.5 µmol/kg. The pED50 with Mus musculus [5] stood at 4.1.

Take `COc1ccc(C2CC(Nc3nc4ccc(Cl)cc4s3)=NN2C(C)=O)cc1` (stereo not given): the Activity in the data set with Mus musculus [1] is recorded as 35.91%; with Rattus norvegicus [10], 88 s. For the same compound, the PI in the data set filed under Mus musculus [2] is 2.01. In addition, the TD50 at 1 min in data set [3] stood at 187 µmol/kg. Moreover, the 50% effective dose (ED50) in the data set on Mus musculus [4] is 97.3 µmol/kg; in the data set on Mus musculus [5], 93.3 µmol/kg. Besides, the pED50 in the data set with Mus musculus [5] is 4.03.

As for `COc1ccc(C2CC(Nc3nc4ccc(C)cc4s3)=NN2C(C)=O)cc1` (stereo not given), the Activity with Mus musculus [1] was 2.08%; in the data set with Rattus norvegicus [6], 95.4 U/ml; with Rattus norvegicus [7], 38.4 U/ml; in the data set on Rattus norvegicus [11] it was 163 s. For the same compound, the PI in the data set filed under Mus musculus [2] was 4.68. This compound also had a TD50 at 1 min in [3] of 174 µmol/kg. Further, the ED50 in the data set on Mus musculus [4] was 39.4 µmol/kg; in the data set on Mus musculus [5] it was 37.3 µmol/kg. For the same compound, the pED50 with Mus musculus [5] worked out at 4.43.

`CC(=O)N1N=C(Nc2nc3ccc(C)cc3s2)CC1c1ccccc1` (stereo not given): the figures for the Activity with Mus musculus [1] and in the data set with Rattus norvegicus [12] were 23.93% and 151 s, respectively. The PI in the data set listed under Mus musculus [2] was determined as 2.49. This compound came in with a TD50 at 1 min in [3] of 265 µmol/kg. For the same compound, the results for the ED50 in the data set with Mus musculus [4] and with Mus musculus [5] were 112 µmol/kg and 106 µmol/kg, respectively. In the data set with Mus musculus [5], the pED50 is reported as 3.97.

As to `CC(=O)N1N=C(Nc2nc3ccc(C)cc3s2)CC1c1ccc(O)cc1` (stereo not given), the Activity with Mus musculus [1] is recorded as 20.94%; in the data set with Rattus norvegicus [6], 89.6 U/ml; in the data set on Rattus norvegicus [7], 30.2 U/ml; with Rattus norvegicus [13], 136 s. Besides, in the data set filed under Mus musculus [2], the PI is recorded as 3.14. This compound gave a TD50 at 1 min in data set [3] of 157 µmol/kg. Also, the 50% effective dose (ED50) in the data set with Mus musculus [4] was 54.3 µmol/kg; in the data set with Mus musculus [5] it was 50.2 µmol/kg. The pED50 in the data set with Mus musculus [5] is 4.3.

Take `COc1ccc(C2CC(Nc3nc4ccc(C)cc4s3)=NN2C(C)=O)cc1O` (stereo not given): the figures for the Activity in the data set with Mus musculus [1] and in the data set on Rattus norvegicus [14] were 29.5% and 177 s, respectively. In addition, the PI in the data set filed under Mus musculus [2] was 1.99. The same compound returned a TD50 at 1 min in data set [3] of 147 µmol/kg. Further, the ED50 is 75.6 µmol/kg with Mus musculus [4] and 73.9 µmol/kg with Mus musculus [5]. Also, the pED50 with Mus musculus [5] is recorded as 4.13.
